# In paper PMC4615699 (Cell, 2015):
# Columns and labels:
# PTGS1 = PTGS1 (Mus musculus, UniProt P22437); assay: In situ competitive SILAC profiling of A-DA labeling, PTGS1 in Neuro2a cells; type: cell-based; settings: drug 25 μM, A-DA 5 μM, 30 min
# NUCB1 [1] = target: T1, NUCB1 (Homo sapiens, UniProt Q02818); type: binding; settings: AEA-DA 5.0 μM; lipids 20×
# T1 sequence (Q02818 27-461): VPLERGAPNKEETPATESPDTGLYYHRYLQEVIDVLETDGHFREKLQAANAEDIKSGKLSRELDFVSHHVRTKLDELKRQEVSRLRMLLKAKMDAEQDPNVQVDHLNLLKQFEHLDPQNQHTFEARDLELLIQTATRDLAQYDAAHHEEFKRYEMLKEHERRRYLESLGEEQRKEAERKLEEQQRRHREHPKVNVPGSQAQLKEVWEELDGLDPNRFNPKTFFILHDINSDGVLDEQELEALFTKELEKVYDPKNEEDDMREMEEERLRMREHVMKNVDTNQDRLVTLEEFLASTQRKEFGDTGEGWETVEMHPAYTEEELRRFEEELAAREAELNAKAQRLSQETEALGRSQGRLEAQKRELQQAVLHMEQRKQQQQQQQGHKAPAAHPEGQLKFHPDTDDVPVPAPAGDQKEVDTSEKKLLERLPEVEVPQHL
# Summary of the method: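 Performed in vitro in lysates of NUCB1-transfected HEK293T cells, with AEA-DA probe and lipid competitors. Labeled proteomes (1.0 mg/mL) were CuAAC-conjugated to rhodamine-azide for 1 h at room temperature, quenched in SDS loading buffer, separated on 10% SDS-PAGE and detected by in-gel fluorescence.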
# [2] = target: T2, recombinant, purified human NUCB1 (hNUCB1) (Homo sapiens, UniProt Q02818); assay: NUCB1 FluoPol assay with Fl-AEA probe; type: binding; settings: for suppression of the NUCB1-FluoPol signal by lipids: concentration-dependent
# T2 sequence (Q02818 27-461): T1 sequence (Q02818 27-461)
# Summary of the method: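 Fluorescence polarization readout using purified recombinant human NUCB1 and fluorescent arachidonoyl probe Fl-AEA. Lipid competitors were titrated for concentration-dependent loss of polarization signal. Mean ± SD from at least three independent experiments.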
# NENF = NENF (Homo sapiens, UniProt Q9UMX5); type: binding; settings: competitors 1–100 μM; NENF-transfected HEK293T lysates
# PTGR2 = PTGR2 (Mus musculus, UniProt Q8VDQ1); assay: In situ AEA-DA competition with lipid competitor AEA, PTGR2; type: cell-based; settings: competitor 200 μM
# DHRS1 = DHRS1 (Mus musculus, UniProt Q99L04); assay: In situ AEA-DA competition with lipid competitor AEA, DHRS1; type: cell-based; settings: competitor 200 μM
# NAMPT = NAMPT (Mus musculus, UniProt Q99KQ4); settings: 25 μM, AEA-DA 5 μM, Neuro2a
# [3] = system: A549 cells treated with PMA; assay: PMA-stimulated prostaglandin production in A549 cells; type: cell-based, human
# ABCB1B = ABCB1B (Mus musculus, UniProt P06795); assay: In situ drug profiling with lipid probes, ABCB1B in Neuro2a cells; type: cell-based
# [4] = system: PMA-stimulated A549 cells; assay: Conversion of exogenous AEA to PGF2α-EA in PMA-stimulated A549 cells; type: cell-based, human; settings: AEA 20 μM, 30 min; MJN228, KML110 5 and 25 μM; others 25 μM
# Summary of the method: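 A549 cells stimulated with PMA were treated with test compound or DMSO. Exogenous AEA (20 μM, 30 min) was then added and prostamide PGF2α-EA formation was measured. Mean ± SEM, n = 3-4 per group.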
# Neuro2a cells [5] = assay: Targeted metabolite; type: cell-based, mouse; settings: for elevations in NAEs (targeted MRM): 10 μM, 6 h
# Summary of the method: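 Neuro2a cells were treated with test compound (10 μM) or DMSO for 6 h. Fatty acid amides (NAEs, NATs) were quantified by targeted MRM mass spectrometry. Mean ± SEM, n = 3-4 per group, compared against DMSO-treated cells.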
# NUCB1 [6] = target: T1, NUCB1; type: binding; settings: read-out: IC50, blockade of AEA-DA probe labeling of NUCB1; AEA-DA 5 μM; NUCB1 0.25 μM in HEK293T lysates 0.75 mg/mL
# [7] = system: purified recombinant FAAH; assay: Inhibition of purified recombinant FAAH; type: biochemical; settings: read-out: IC50 against purified recombinant FAAH
# [8] = target: endogenous FAAH in Neuro2a lysates (Mus musculus, UniProt O08914); assay: Inhibition of endogenous FAAH in Neuro2a lysates; type: biochemical; settings: read-out: IC50 against endogenous FAAH in Neuro2a lysates
# NUCB1 [9] = target: T3, NUCB1 (Mus musculus, UniProt Q02819); type: cell-based; settings: Neuro2a cells; for reductions in lipid probe enrichment of NUCB1: 25 μM
# T3 sequence (Q02819 26-459): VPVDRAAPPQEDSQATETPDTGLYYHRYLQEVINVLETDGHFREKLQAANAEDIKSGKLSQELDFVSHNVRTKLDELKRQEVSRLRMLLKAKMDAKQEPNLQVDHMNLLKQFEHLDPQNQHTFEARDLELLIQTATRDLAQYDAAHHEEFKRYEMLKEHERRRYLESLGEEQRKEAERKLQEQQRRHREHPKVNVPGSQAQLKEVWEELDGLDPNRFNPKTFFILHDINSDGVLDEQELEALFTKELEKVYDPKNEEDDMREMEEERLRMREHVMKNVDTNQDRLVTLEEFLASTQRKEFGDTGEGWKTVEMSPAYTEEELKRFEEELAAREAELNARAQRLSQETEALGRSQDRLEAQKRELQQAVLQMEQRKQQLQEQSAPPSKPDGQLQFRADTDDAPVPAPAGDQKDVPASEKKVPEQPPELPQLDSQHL
# [10] = system: other AEA-DA-modified proteins; assay: Gel-based AEA-DA labeling of other proteins in HEK293T cell lysates; type: binding, human
# Neuro2a cells [11] = assay: Untargeted LC-MS lipidomic analysis of compound-treated Neuro2a cells; type: cell-based, mouse; settings: 10 μM, 6 h, P < 0.0001
# NUCB1 (aa 53-68) = NUCB1 (aa 53-68) (Mus musculus, UniProt Q02819); assay: isoTOP-ABPP mapping of AEA-DA-labeled NUCB1 peptide in Neuro2a cells; type: cell-based; settings: 50 μM compound, AEA-DA 50 μM
# Summary of the method: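 Neuro2a cells were co-treated with AEA-DA (50 μM) and DMSO or test compound (50 μM), then UV-irradiated. Probe-labeled proteins were CuAAC-conjugated to TEV-cleavable azide-biotin tags, isotopically light for DMSO samples and heavy for compound samples. Probe-modified peptides were mapped by isoTOP-ABPP LC-MS/MS.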
# LSS = LSS (Homo sapiens, UniProt P48449); assay: In situ drug profiling with lipid probes, LSS; type: cell-based; settings: 5 μM drug
# TMEM97 = TMEM97 (Mus musculus, UniProt Q8VD00); assay: In situ drug profiling with lipid probes, TMEM97; type: cell-based
# [12] = target: recombinantly expressed TMEM97 (Homo sapiens, UniProt Q5BJF2); type: cell-based; settings: transfected HEK293T cells
# Summary of the method: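 Transfected HEK293T cells (2.5 × 10^6 per 6-cm plate, grown 18-24 h) were washed in DPBS. They then received AEA-DA plus competitor or vehicle in serum-free media for 30 min at 37 °C, followed by 365 nm UV for 10 min at 4 °C. Lysates at 1.0 mg/mL were clicked to rhodamine-azide (TBTA, CuSO4, TCEP; 1 h, room temperature), resolved by 10% SDS-PAGE and read by in-gel fluorescence scanning.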
# EBP = EBP (Mus musculus, UniProt P70245); assay: In situ drug profiling with lipid probes, EBP; type: cell-based; settings: 5 μM drug
# ferrochelatase (FECH) = ferrochelatase (FECH) (Mus musculus, UniProt P22315); assay: In situ drug profiling with lipid probes, FECH; type: cell-based
# PTGS2 = PTGS2 (Homo sapiens, UniProt P35354); settings: drug 25 μM, A-DA 5 μM, 30 min, A549
# [13] = target: aldose reductase-related protein 2 (AKR1B8) (Mus musculus, UniProt P45377); assay: In situ competitive SILAC profiling of A-DA labeling, AKR1B8 in Neuro2a cells; type: cell-based; settings: drug 25 μM, A-DA 5 μM
# Sequence of NENF (Q9UMX5 32-172, species assumed): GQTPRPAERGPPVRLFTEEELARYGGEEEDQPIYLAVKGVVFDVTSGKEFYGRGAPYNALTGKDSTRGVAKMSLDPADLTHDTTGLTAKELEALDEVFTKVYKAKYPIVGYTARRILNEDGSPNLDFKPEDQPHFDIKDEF
# Sequence of ABCB1B (P06795 whole entry): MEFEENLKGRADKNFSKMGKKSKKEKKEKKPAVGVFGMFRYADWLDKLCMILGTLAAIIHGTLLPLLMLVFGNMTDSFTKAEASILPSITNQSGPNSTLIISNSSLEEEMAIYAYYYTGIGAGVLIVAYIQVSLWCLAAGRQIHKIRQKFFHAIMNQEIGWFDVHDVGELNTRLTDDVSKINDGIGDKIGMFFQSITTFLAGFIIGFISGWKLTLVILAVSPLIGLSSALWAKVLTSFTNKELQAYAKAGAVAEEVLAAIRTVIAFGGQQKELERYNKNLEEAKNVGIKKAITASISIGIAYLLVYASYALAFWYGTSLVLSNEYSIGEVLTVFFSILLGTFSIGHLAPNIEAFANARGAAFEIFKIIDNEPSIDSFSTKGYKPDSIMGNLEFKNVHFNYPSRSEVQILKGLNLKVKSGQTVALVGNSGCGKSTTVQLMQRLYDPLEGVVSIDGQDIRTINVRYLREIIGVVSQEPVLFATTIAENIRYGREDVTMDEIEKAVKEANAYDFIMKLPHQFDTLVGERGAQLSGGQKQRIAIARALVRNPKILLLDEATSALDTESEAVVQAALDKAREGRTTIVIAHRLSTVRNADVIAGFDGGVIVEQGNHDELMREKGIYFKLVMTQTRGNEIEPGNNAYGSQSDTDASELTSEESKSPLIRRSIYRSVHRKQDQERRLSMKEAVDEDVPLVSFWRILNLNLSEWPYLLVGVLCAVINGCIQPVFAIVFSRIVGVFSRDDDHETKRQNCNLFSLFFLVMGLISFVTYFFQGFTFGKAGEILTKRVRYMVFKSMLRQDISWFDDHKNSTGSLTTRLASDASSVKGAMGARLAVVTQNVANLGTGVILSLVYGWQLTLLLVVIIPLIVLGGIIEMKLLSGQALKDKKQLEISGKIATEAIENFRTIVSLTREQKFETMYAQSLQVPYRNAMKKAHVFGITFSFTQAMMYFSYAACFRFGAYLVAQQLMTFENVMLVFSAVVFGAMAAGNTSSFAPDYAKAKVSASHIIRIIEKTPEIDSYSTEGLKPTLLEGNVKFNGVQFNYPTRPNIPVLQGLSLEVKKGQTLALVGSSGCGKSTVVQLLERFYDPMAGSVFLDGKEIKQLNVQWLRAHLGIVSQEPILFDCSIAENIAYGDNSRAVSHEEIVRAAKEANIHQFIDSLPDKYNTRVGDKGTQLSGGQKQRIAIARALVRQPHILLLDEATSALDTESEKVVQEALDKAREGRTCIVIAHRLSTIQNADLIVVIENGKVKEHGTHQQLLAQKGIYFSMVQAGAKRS
# Sequence of endogenous FAAH in Neuro2a lysates (O08914 whole entry): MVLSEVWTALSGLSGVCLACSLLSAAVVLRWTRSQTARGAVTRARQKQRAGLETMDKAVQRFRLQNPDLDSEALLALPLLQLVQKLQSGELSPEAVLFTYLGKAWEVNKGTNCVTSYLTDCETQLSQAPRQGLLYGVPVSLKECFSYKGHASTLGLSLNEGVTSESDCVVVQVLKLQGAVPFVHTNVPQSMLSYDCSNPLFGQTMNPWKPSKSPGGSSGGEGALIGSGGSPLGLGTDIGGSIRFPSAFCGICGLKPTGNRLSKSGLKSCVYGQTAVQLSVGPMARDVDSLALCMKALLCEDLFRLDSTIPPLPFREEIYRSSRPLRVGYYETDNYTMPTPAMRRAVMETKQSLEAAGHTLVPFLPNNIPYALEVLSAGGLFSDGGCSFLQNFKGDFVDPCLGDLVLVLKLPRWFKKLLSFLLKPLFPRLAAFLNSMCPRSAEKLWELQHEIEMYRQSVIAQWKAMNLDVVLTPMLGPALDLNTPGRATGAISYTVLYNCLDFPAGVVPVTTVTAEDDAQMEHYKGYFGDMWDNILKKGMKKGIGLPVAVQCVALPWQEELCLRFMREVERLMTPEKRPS
# Sequence of recombinantly expressed TMEM97 (Q5BJF2 whole entry): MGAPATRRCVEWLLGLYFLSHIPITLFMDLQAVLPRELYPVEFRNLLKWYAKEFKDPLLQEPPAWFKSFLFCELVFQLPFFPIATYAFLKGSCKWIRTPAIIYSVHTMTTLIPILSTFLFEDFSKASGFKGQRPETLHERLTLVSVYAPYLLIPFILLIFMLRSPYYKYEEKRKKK
# Sequence of TMEM97 (Q8VD00 whole entry): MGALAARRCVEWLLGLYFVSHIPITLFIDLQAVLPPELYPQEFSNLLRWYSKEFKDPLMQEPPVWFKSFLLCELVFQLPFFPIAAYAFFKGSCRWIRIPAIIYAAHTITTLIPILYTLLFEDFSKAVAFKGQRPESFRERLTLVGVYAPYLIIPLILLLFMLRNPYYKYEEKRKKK
# Sequence of NAMPT (Q99KQ4 whole entry): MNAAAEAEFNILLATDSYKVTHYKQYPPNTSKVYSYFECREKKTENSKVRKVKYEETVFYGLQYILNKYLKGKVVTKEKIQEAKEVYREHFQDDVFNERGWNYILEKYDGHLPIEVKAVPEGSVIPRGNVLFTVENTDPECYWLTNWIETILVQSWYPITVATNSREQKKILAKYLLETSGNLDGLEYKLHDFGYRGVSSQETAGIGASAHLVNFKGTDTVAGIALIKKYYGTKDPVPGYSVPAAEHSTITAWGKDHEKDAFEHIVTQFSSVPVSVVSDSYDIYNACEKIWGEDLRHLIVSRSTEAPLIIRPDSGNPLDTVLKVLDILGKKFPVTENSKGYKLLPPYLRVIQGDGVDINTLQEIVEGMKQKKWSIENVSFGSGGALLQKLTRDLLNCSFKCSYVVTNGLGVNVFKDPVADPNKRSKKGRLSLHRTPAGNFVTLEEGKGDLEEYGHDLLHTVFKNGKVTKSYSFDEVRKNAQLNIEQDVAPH
# Sequence of PTGR2 (Q8VDQ1 whole entry): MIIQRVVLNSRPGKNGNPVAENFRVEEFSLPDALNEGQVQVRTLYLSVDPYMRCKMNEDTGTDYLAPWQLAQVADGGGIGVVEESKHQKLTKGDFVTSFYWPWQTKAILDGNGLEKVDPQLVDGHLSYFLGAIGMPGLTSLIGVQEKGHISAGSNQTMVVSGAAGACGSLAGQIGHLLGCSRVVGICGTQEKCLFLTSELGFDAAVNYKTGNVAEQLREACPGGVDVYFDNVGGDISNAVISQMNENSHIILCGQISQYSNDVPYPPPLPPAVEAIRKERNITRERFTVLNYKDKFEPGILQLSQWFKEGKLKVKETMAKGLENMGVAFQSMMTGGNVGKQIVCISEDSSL
# Sequence of PTGS1 (P22437 27-602): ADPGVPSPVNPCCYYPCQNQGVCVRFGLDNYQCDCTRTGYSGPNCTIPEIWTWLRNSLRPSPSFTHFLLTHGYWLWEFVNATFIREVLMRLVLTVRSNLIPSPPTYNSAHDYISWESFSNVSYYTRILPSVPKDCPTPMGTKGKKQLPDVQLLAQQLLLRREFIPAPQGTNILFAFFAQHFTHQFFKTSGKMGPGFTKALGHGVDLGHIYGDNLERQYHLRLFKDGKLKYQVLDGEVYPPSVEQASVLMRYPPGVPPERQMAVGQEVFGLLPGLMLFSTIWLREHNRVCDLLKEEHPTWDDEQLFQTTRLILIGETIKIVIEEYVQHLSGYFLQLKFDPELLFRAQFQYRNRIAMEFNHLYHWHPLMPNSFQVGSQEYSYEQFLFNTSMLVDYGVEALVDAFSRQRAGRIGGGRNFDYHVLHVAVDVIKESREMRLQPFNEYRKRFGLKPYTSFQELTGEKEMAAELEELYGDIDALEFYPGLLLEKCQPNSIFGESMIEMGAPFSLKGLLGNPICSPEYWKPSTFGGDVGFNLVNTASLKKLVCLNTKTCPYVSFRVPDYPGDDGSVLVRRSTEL
# Sequence of DHRS1 (Q99L04 whole entry): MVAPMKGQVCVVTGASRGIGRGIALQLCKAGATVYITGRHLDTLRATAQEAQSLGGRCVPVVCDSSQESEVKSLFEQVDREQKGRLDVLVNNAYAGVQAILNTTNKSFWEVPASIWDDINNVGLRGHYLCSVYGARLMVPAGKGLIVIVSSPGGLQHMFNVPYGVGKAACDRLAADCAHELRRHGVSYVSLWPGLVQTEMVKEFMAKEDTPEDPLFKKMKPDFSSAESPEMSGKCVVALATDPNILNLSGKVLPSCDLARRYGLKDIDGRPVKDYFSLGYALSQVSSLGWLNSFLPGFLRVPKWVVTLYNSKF
# Sequence of PTGS2 (P35354 18-604): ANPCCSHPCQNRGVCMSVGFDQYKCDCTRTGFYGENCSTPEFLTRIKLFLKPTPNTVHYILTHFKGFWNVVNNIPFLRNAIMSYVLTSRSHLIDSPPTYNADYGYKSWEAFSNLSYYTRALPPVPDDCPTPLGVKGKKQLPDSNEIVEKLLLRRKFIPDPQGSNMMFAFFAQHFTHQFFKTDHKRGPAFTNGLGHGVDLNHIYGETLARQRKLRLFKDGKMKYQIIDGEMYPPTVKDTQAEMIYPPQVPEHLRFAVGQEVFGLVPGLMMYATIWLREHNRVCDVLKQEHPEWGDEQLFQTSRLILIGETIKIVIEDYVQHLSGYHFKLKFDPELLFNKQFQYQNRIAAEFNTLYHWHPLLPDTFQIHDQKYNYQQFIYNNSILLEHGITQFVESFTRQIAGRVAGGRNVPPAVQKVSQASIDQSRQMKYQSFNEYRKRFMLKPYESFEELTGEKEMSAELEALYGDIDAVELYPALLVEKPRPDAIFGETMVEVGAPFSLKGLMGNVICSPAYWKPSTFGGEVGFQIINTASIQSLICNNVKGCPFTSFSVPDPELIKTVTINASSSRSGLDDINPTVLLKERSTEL
# Sequence of EBP (P70245 whole entry): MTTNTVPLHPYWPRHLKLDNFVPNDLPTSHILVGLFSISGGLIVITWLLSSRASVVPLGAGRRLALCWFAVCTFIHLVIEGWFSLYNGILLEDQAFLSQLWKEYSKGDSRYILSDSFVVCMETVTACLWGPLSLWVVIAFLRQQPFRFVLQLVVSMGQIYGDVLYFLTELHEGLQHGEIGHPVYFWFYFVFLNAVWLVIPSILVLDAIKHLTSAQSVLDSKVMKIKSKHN
smiles,measurement,setting,value
CC(C(=O)O)c1ccc(-c2ccccc2)c(F)c1 (racemic) [(±)-flurbiprofen],competition of A-DA labeling of PTGS1,PTGS1,competitively blocked
"CCCCC/C=C\C/C=C\C/C=C\C/C=C\CCCC(=O)OC(CO)CO [2-AG, 2-arachidonoyl glycerol]",blockade of AEA-DA probe labeling of recombinant NUCB1 by lipids,NUCB1 [1],preferentially blocked
same,suppression of the NUCB1-FluoPol signal by lipids,"[2]; Fl-AEA 0.5 μM, NUCB1 1.0 μM",Concentration-dependent suppression
"CCCCC/C=C\C/C=C\C/C=C\C/C=C\CCCC(=O)O [AA, arachidonic acid]",competition of AEA-DA probe labeling of recombinant NENF,NENF,competitively blocked
same,blockade of AEA-DA probe labeling of recombinant NUCB1 by lipids,NUCB1 [1],preferentially blocked
same,suppression of FluoPol signal by competitive lipid,"[2]; 20 μM competitor, Fl-AEA 0.5 μM, NUCB1 1.0 μM",significantly suppressed
same,suppression of the NUCB1-FluoPol signal by lipids,"[2]; Fl-AEA 0.5 μM, NUCB1 1.0 μM",Concentration-dependent suppression
"CCCCC/C=C\C/C=C\C/C=C\C/C=C\CCCC(=O)NCCO [AEA, N-arachidonoyl ethanolamine]",competition of PTGR2 probe labeling,PTGR2,competed
same,competition of DHRS1 probe labeling,DHRS1,competed
same,blockade of AEA-DA probe labeling of recombinant NUCB1 by lipids,NUCB1 [1],preferentially blocked
same,suppression of the NUCB1-FluoPol signal by lipids,"[2]; Fl-AEA 0.5 μM, NUCB1 1.0 μM",Concentration-dependent suppression
O=C(/C=C/c1cccnc1)NCCCCC1CCN(C(=O)c2ccccc2)CC1 [FK-866],competition of probe-labeling of NAMPT,NAMPT,competed
same,PMA-stimulated generation of PGE2,[3],no effect
same,PMA-stimulated generation of TXB2,[3],complete suppression
same,competition of probe-labeling of ABCB1B,"ABCB1B; 25 μM, AEA-DA 5 μM, Neuro2a",competed
CCCCC/C=C\C/C=C\C/C=C\C/C=C\CCCC(=O)NCCCCCNC(=O)c1ccc(-c2c3ccc(=[N+](C)C)cc-3oc3cc(N(C)C)ccc23)c(C(=O)[O-])c1 [Fl-AEA],binding of probe to hNUCB1 (increase in FluoPol signal),[2],bound
CN1CCN(C(=O)c2c(-c3ccccc3)c3cc([N+](=O)[O-])ccc3n2C)CC1 [KML110],conversion of exogenous AEA to PGF2α-EA,[4],suppress
same,cellular concentrations of NAEs and NATs,Neuro2a cells [5],elevated
same,elevations in NAEs (targeted MRM),Neuro2a cells [5],elevations
same,IC50,NUCB1 [6],9.6 µM
same,IC50,[7],> 100 µM
same,IC50,[8],> 100 µM
same,reductions in lipid probe enrichment of NUCB1,NUCB1 [9],3-5 fold
CN1CCN(C(=O)c2[nH]c3ccc([N+](=O)[O-])cc3c2-c2ccccc2)CC1 [MJN228],disruption of other arachidonoyl probe-protein interactions,[10]; HEK293T cell lysates,did not appear to disrupt
same,conversion of exogenous AEA to PGF2α-EA,[4],suppress
same,cellular concentrations of NAEs and NATs,Neuro2a cells [5],elevated
same,elevations in NAEs (targeted MRM),Neuro2a cells [5],elevations
same,elevation of metabolites (NAEs and NATs) versus DMSO,Neuro2a cells [11],≥ 2 fold
same,IC50,NUCB1 [6],3.3 µM
same,reduction of signals of AEA-DA-labeled NUCB1 peptide (aa 53-68),NUCB1 (aa 53-68),> 5 fold
same,IC50,[7],> 100 µM
same,IC50,[8],> 100 µM
same,selectivity for NUCB1 among ∼400 AEA-DA probe targets,"NUCB1 [9]; 10 μM, AEA-DA 5 μM",most competed protein
same,reductions in lipid probe enrichment of NUCB1,NUCB1 [9],3-5 fold
same,concentration inhibiting lipid probe binding to NUCB1 (as low as),NUCB1 [9],≤ 10 µM
same,concentration of near-maximal inhibition of lipid probe binding to NUCB1,NUCB1 [9],~25 µM
O=C(Nc1cccnn1)N1CCC(=Cc2cccc(Oc3ccc(C(F)(F)F)cn3)c2)CC1 [PF-7845],cellular concentrations of NAEs and NATs,Neuro2a cells [5],elevated
"C=CC1=C(C)c2cc3[nH]c(cc4nc(cc5[nH]c(cc1n2)c(C)c5CCC(=O)O)C(CCC(=O)O)=C4C)c(C)c3C=C [Pp-IX, protoporphyrin IX]",competition of AEA-DA probe labeling of recombinant NENF,NENF,inhibited
C=CCN(C)CCCCCCOc1ccc(C(=O)c2ccc(Br)cc2)c(F)c1 [Ro 48-8071],competition of LSS,LSS,fully competed
same,competition of TMEM97,TMEM97; 5 μM drug,prominent off-targets
same,blockade of AEA-DA probe labeling of recombinant TMEM97,[12],block
same,competition of EBP,EBP,prominent off-targets
COc1cc2c(cc1OC)CN(CCc1ccc(NC(=O)c3cccc4c(=O)c5cccc(OC)c5[nH]c34)cc1)CC2 [elacridar],concentration blocking arachidonoyl probe labeling of FECH (as low as),ferrochelatase (FECH),≤ 0.5 µM
same,concentration blocking arachidonoyl probe labeling of TMEM97 (as low as),TMEM97,≤ 0.5 µM
same,blockade of AEA-DA probe labeling of recombinant TMEM97,[12],block
same,concentration blocking arachidonoyl probe labeling of ABCB1B (as low as),ABCB1B,≤ 0.5 µM
C=CC1=C(C)c2cc3[n-]c(cc4[n-]c(cc5nc(cc1n2)C(C)=C5C=C)c(C)c4CCC(=O)O)c(CCC(=O)O)c3C.[Cl-].[Fe+3] [hemin],effect on other AEA-DA-modified proteins detected by SDS-PAGE,[10]; NENF-transfected HEK293T lysates,unaffected
same,competition of AEA-DA probe labeling of recombinant NENF,NENF,inhibited
CS(=O)(=O)c1ccc(C2=C(c3ccccc3)C(=O)OC2)cc1 [rofecoxib],conversion of exogenous AEA to PGF2α-EA,[4],blocked
same,competition of A-DA labeling of PTGS2,PTGS2,disrupted
same,reduction in A-DA labeling of AKR1B8,[13],strong reductions
